Laboratory results from ChEMBL document CHEMBL1146521, “Sesquiterpene lactones from Anthemis altissima and their anti-Helicobacter pylori activity” (2003).
≈ marks a conversion by molar mass, not a printed value. Calls of active or inactive are those of the source. The calls are words filed in the database; no cut-off is given here.

Columns and labels:
[1] = system: Bacillus cereus; assay: Antimicrobial activity against Bacillus cereus isolate after 36 hrs under aerobic condition by microdilution method; assay type: functional
Procedure, shortened: (§1)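 Bacteria grown overnight at 37 °C in tryptone soya broth (~10^9 cells/mL), then diluted in sterile saline to about 1.0 × 10^5 per well. Broth serial microdilution with compounds predissolved in DMSO, at final […]; DMSO ≤1%. Incubated 36 h at 37 °C. MIC = lowest concentration with no visible growth under binocular microscope. Inocula checked on TSA. Controls: DMSO, streptomycin.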

[2] = system: Staphylococcus aureus; assay: Antimicrobial activity against Staphylococcus aureus ATCC 6538 after 36 hrs under aerobic condition by microdilution method; assay type: functional; details: ATCC 6538, 36 h; procedure, shortened: as §1
[3] = system: Escherichia coli; assay: Antimicrobial activity against Escherichia coli ATCC 35218 after 36 hrs under aerobic condition by microdilution method; assay type: functional; details: ATCC 35218, 36 h; procedure, shortened: as §1
[4] = system: Pseudomonas aeruginosa; assay: Antimicrobial activity against Pseudomonas aeruginosa ATCC 27853 after 36 hrs under aerobic condition by microdilution method; assay type: functional, organism-based; procedure, shortened: as §1
[5] = system: Micrococcus flavus; assay: Antimicrobial activity against Micrococcus flavus ATCC 10240 after 36 hrs under aerobic condition by microdilution method; assay type: functional; details: ATCC 10240, 36 h; procedure, shortened: as §1
[6] = system: Proteus mirabilis; assay: Antimicrobial activity against Proteus mirabilis isolates after 36 hrs under aerobic condition by microdilution method; assay type: functional; procedure, shortened: as §1
[7] = system: Helicobacter pylori; assay: Antimicrobial activity against Helicobacter pylori isolates after 3 days under microaerobic condition by microdilution method
[8] = system: Helicobacter pylori; assay: Antimicrobial activity against Helicobacter pylori isolates after 36 hrs under […] condition by microdilution method; assay type: functional

For `C=C1C(=O)O[C@H]2C[C@@]3(C)[C@H](O)CCC(=C)[C@@H]3[C@@H](O)[C@H]12`, the MIC [1] was 50 µg/mL (≈ 189 µM), the MIC [2] was 50 µg/mL (≈ 189 µM) and the MIC [3] was 50 µg/mL (≈ 189 µM). For the same compound, the Activity [4] was “inactive”, the MIC [5] was 50 µg/mL (≈ 189 µM) and the Activity [6] was “inactive”. It also gave an MIC [7] of 50 µg/mL (≈ 189 µM).

`O=C1C[C@@H](c2ccc(O)c(O)c2)Oc2cc(O)cc(O)c21` [ERIODICTYOL] was tested, and the Activity [4] was “inactive”, the Activity [6] was “inactive” and the MIC [7] was 50 µg/mL (≈ 173 µM).

With `C=C1C(=O)O[C@H]2C[C@@]3(C)[C@H](C(C)=CC[C@@H]3O)[C@@H](O)[C@H]12` [ALTISSIN] the MIC [1] was 12.5 µg/mL (≈ 47.3 µM), the MIC [2] was 50 µg/mL (≈ 189 µM) and the Activity [4] was “inactive”. The Activity [6] was “inactive” and the MIC [7] was 50 µg/mL (≈ 189 µM).

`COc1c(-c2ccc(O)c(O)c2)oc2cc(O)cc(O)c2c1=O` [3-O-METHYLQUERCETIN] was tested, and the MIC [3] was 50 µg/mL (≈ 158 µM), the Activity [4] was “inactive” and the Activity [6] was “inactive”. For the same compound, the MIC [7] was 12.5 µg/mL (≈ 39.5 µM).

`O=C(/C=C/c1ccc(O)c(O)c1)O[C@@H]1C[C@](O)(C(=O)O)C[C@@H](O)[C@H]1O` [CHLOROGENIC ACID] was tested, and the Activity [4] was “inactive”, the Activity [6] was “inactive” and the MIC [7] was 6.25 µg/mL (≈ 17.6 µM).

`O=C1c2c(O)cc(O)cc2O[C@H](c2ccc(O)c(O)c2)[C@H]1O` [(+)-TAXIFOLIN] was tested, and the Activity [4] was “inactive”, the Activity [6] was “inactive” and the MIC [7] was 25 µg/mL (≈ 82.2 µM).

In the case of `C=C1C(=O)O[C@H]2/C=C(\C)[C@@H](O)CC/C(C)=C/[C@@H](O)[C@H]12` [TATRIDIN A], the MIC [1] is reported as 50 µg/mL (≈ 189 µM), the MIC [2] is reported as 50 µg/mL (≈ 189 µM) and the Activity [4] is reported as “inactive”. For the same compound, the Activity [6] was “inactive” and the MIC [7] was 12.5 µg/mL (≈ 47.3 µM).

In the case of `O=c1c(O[C@@H]2O[C@H](CO)[C@@H](O)[C@H](O)[C@H]2O)c(-c2ccc(O)c(O)c2)oc2cc(O)cc(O)c12` [ISOQUERCETIN], the Activity [4] is reported as “inactive”, the Activity [6] is reported as “inactive” and the MIC [7] is reported as 25 µg/mL (≈ 53.8 µM).

`C=C1C(=O)O[C@H]2CC(=C)[C@@H](O)CC/C(C)=C/[C@@H](O)[C@H]12` [TATRIDIN B] gave an MIC [1] of 50 µg/mL (≈ 189 µM), an MIC [2] of 50 µg/mL (≈ 189 µM) and an MIC [3] of 50 µg/mL (≈ 189 µM). For the same compound, the Activity [4] was “inactive”, the MIC [5] was 50 µg/mL (≈ 189 µM) and the Activity [6] was “inactive”. The MIC [7] was 50 µg/mL (≈ 189 µM).

For `C=C1C(=O)O[C@H]2C[C@@]3(C)[C@H](O)CC=C(C)[C@@H]3[C@@H](O)[C@H]12`, the MIC [1] was 25 µg/mL (≈ 94.6 µM), the MIC [2] was 50 µg/mL (≈ 189 µM) and the Activity [4] was “inactive”. For the same compound, the Activity [6] was “inactive” and the MIC [7] was 12.5 µg/mL (≈ 47.3 µM).

With `O=c1cc(-c2ccc(O)cc2)oc2cc(O)cc(O)c12` the Activity [4] was “inactive”, the Activity [6] was “inactive” and the Activity [7] was “inactive”.

`COc1ccc(-c2oc3cc(O)c(OC)c(O)c3c(=O)c2OC)cc1O` was tested, and the Activity [4] was “inactive” and the Activity [6] was “inactive”.

With `COc1ccc(-c2oc3cc(O)cc(O)c3c(=O)c2O)cc1` [KAEMPFERIDE] the MIC [1] was 25 µg/mL (≈ 83.3 µM), the Activity [4] was “inactive” and the MIC [5] was 50 µg/mL (≈ 167 µM). For the same compound, the Activity [6] was “inactive” and the MIC [7] was 6.25 µg/mL (≈ 20.8 µM).

`CN[C@@H]1[C@H](O[C@H]2[C@H](O[C@H]3[C@H](O)[C@@H](O)[C@H](N=C(N)N)[C@@H](O)[C@@H]3N=C(N)N)O[C@@H](C)[C@]2(O)C=O)O[C@@H](CO)[C@H](O)[C@H]1O` [STREPTOMYCIN] was tested, and the MIC [1] was 100 µg/mL (≈ 172 µM), the MIC [2] was 100 µg/mL (≈ 172 µM) and the MIC [3] was 200 µg/mL (≈ 344 µM). For the same compound, the MIC [5] was 100 µg/mL (≈ 172 µM) and the MIC [6] was 400 µg/mL (≈ 688 µM).

With `COc1cc(O)c2c(=O)c(O)c(-c3ccc(O)c(O)c3)oc2c1` [RHAMNETIN] the Activity [4] was “inactive”, the Activity [6] was “inactive” and the MIC [7] was 50 µg/mL (≈ 158 µM).

With `O=c1c(O)c(-c2ccc(O)c(O)c2)oc2cc(O)cc(O)c12` [QUERCETIN] the MIC [1] was 50 µg/mL (≈ 165 µM), the Activity [4] was “inactive” and the Activity [6] was “inactive”. The MIC [7] was 50 µg/mL (≈ 165 µM).

In the case of `COc1cc(-c2oc3cc(O)cc(O)c3c(=O)c2O)ccc1O`, the Activity [4] is reported as “inactive”, the Activity [6] is reported as “inactive” and the Activity [8] is reported as “inactive”.
